Experimental data as given in ChEMBL document CHEMBL1142860, “Potent antitubulin tumor cell cytotoxins based on 3-aroyl indazoles” (J Med Chem, 2007).

What was measured:
NCI-H460 = test: Inhibition of proliferation of human H460 cells; type: functional, cell-based
How it was run: (§1)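 Cells in exponential growth seeded at 4000–6000 per well, held 24 h at 37 °C, 5% CO2 before compound; T0 population read by AlamarBlue at time of addition. Compounds in DMSO diluted into complete medium; 72 h exposure at 37 °C, 5% CO2. Viable cells quantified with AlamarBlue; IC50 as 50% growth inhibition; triplicate.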

HCT-15 = test: Antiproliferative activity against drug resistant HCT15 cell line expressing MDR1 by Alamar Blue assay; type: functional, cell-based; conditions: Homo sapiens; how it was run: as §1
ACHN = test: Antiproliferative activity against drug resistant ACHN cell line expressing MDR1 by Alamar Blue assay; type: functional, cell-based; conditions: Homo sapiens; how it was run: as §1
NCI-H69 = test: Antiproliferative activity against drug sensitive NCI-H69 cell line by Alamar Blue assay; type: functional, cell-based; conditions: Homo sapiens; how it was run: as §1
H69AR = test: Antiproliferative activity against drug resistant H69AR cell line expressing MRP1 by Alamar Blue assay; type: functional, cell-based; conditions: Homo sapiens; how it was run: as §1
[1] = Antiproliferative activity against drug sensitive Messa cell line by Alamar Blue assay; type: functional, cell-based; conditions: Homo sapiens, MES-SA; how it was run: as §1
[2] = Antiproliferative activity against drug resistant Messa/DX5 cell line expressing MDR1 by Alamar Blue assay; type: functional, cell-based; conditions: Homo sapiens, MES-SA/Dx5; how it was run: as §1
HT-29 = test: Cytotoxicity against human HT29 cells; type: cell-based
How it was run: (§2)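 Exponentially growing cells seeded at 4000–6000 per well and incubated 24 h (37 °C, 5% CO₂) before dosing. Cell population at time of drug addition (T₀) measured by AlamarBlue. Compounds dissolved in DMSO, diluted in complete medium, and exposed for 72 h. Viable cells quantified by AlamarBlue. IC₅₀ is 50% growth inhibition. Assays run in triplicate.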

PC-3 = test: Cytotoxicity against human PC3 cells; type: cell-based; how it was run: as §2
HeLa = test: Cytotoxicity against human HeLa cells; type: cell-based; how it was run: as §1
[3] = (§3) Displacement of [3H]colchicine from tubulin in bovine brain at 500 nM; design: species or system Bos taurus
How it was run: (§4)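 Purified tubulin (bovine brain, HeLa or MCF-7 source) preincubated with compound 10 min at 37 °C, then [3H]colchicine added and incubated a further 30 min at 37 °C. Samples spotted on DE81 filters, washed three times to remove unbound label; bound [3H]colchicine counted by scintillation.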

Bos taurus = organism: Bos taurus; test: as §3; how it was run: as §4
Tubulin [4] = test: Displacement of [3H]colchicine from tubulin in HeLa cells; type: cell-based, Homo sapiens; how it was run: as §4
Tubulin [5] = test: Displacement of [3H]colchicine from tubulin in MCF7 cells; type: cell-based, Homo sapiens; how it was run: as §4
[6] = Inhibition of bovine tubulin polymerization; design: species or system Bos taurus
How it was run: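 Purified bovine tubulin incubated with compound in buffer with 10% glycerol using a commercial kit; microtubule formation followed as rise in fluorescence intensity of the reaction mixture; IC50 from concentration-dependent inhibition.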

| Structure (SMILES) | IC50 (NCI-H460) [nM] | IC50 (HCT-15) [nM] | IC50 (ACHN) [nM] | IC50 (NCI-H69) [nM] | IC50 (H69AR) [nM] | IC50 [1] [nM] | IC50 [2] [nM] | other results |
| --- | --- | --- | --- | --- | --- | --- | --- | --- |
| COc1cc(C(=O)c2n[nH]c3c(/C=C\CO)c(OC)ccc23)cc(OC)c1OC | 13 | – | – | – | – | – | – | – |
| COc1cc(C(=O)c2n[nH]c3c(C#CC(C)(C)O)c(OC)ccc23)cc(OC)c1OC | 195 | – | – | – | – | – | – | – |
| CC(=O)O[C@H]1C(=O)[C@@]2(C)[C@H]([C@H](OC(=O)c3ccccc3)[C@]3(O)C[C@H](OC(=O)[C@H](O)[C@@H](NC(=O)c4ccccc4)c4ccccc4)C(C)=C1C3(C)C)[C@]1(OC(C)=O)CO[C@@H]1C[C@@H]2O [PACLITAXEL] | – | 79.4 | 25 | 1.9 | 2.5 | 1.6 | > 1000 | – |
| COc1cccc2c1C(=O)c1c(O)c3c(c(O)c1C2=O)C[C@@](O)(C(C)=O)C[C@@H]3O[C@H]1C[C@H](N)[C@H](O)[C@H](C)O1 [DAUNORUBICIN] | – | > 400 | 63 | 100 | > 1000 | 20 | > 400 | – |
| CC#Cc1c(OC)ccc2c(C(=O)c3cc(OC)c(OC)c(OC)c3)c[nH]c12 | > 1000 | – | – | – | – | – | – | – |
| COc1cc(C(=O)c2n[nH]c3c(C#C[C@@H](C)O)c(OC)ccc23)cc(OC)c1OC | 29 | – | – | – | – | – | – | – |
| CC[C@]1(O)C[C@@H]2CN(CCc3c([nH]c4ccccc34)[C@@](C(=O)OC)(c3cc4c(cc3OC)N(C)[C@H]3[C@@](O)(C(=O)OC)[C@H](OC(C)=O)[C@]5(CC)C=CCN6CC[C@]43[C@@H]65)C2)C1 [VINBLASTINE] | – | 79.4 | 25 | 1.6 | 1.6 | 1.6 | 8.9 | – |
| CC#Cc1c(OC)ccc2c(C(=O)c3cc(OC)c(OC)c(OC)c3)n[nH]c12 | 1 | 1.9 | 1.6 | 1.6 | 2.5 | 1.6 | 1.9 | IC50 (HT-29): 3 nM; IC50 (PC-3): 1.1 nM; IC50 (HeLa): 0.9 nM |
| COc1cc(C(=O)c2n[nH]c3c(CCCO)c(OC)ccc23)cc(OC)c1OC | 283 | – | – | – | – | – | – | – |
| COc1cc(C(=O)c2n[nH]c3c(C#CCCCO)c(OC)ccc23)cc(OC)c1OC | 8 | – | – | – | – | – | – | – |
| COc1ccc(/C=C\c2cc(OC)c(OC)c(OC)c2)cc1O [COMBRETASTATIN A4] | 10 | 2.5 | 1.6 | 1.7 | 2.5 | 1.6 | 1.4 | IC50 (HT-29): > 1000 nM; IC50 (PC-3): 3.2 nM; IC50 (HeLa): 2.7 nM |
| COc1cc(C(=O)c2n[nH]c3c(C#CCN)c(OC)ccc23)cc(OC)c1OC | 247 | – | – | – | – | – | – | – |
| COc1cc(C(=O)c2n[nH]c3c(C#C[C@H](C)O)c(OC)ccc23)cc(OC)c1OC | 14 | – | – | – | – | – | – | – |
| COc1ccc2c(C(=O)c3cc(OC)c(OC)c(OC)c3)c[nH]c2c1 | 16 | – | – | – | – | – | – | – |
| COc1cc(C(=O)c2n[nH]c3c(C#CCO)c(OC)ccc23)cc(OC)c1OC | 8 | 1.9 | 1.6 | 1.6 | 2.6 | 1.7 | 1.8 | IC50 [3]: 500 nM; Activity (Bos taurus): 70%; IC50 (Tubulin [4]): 46 nM; IC50 (Tubulin [5]): 240 nM; IC50 [6]: 6000 nM; IC50 (HT-29): 1 nM; IC50 (PC-3): 1 nM; IC50 (HeLa): 0.8 nM |
| C#Cc1c(OC)ccc2c(C(=O)c3cc(OC)c(OC)c(OC)c3)n[nH]c12 | 3 | – | 1.6 | 2.5 | 2.2 | 1.9 | 3.9 | IC50 (HT-29): 1.7 nM; IC50 (PC-3): 3 nM; IC50 (HeLa): 2.3 nM |
| COc1cc2c(c(OC)c1OC)-c1ccc(OC)c(=O)cc1[C@@H](NC(C)=O)CC2 [COLCHICINE] | – | 100 | 39.8 | – | – | 6.3 | 63 | – |
| COc1cc(C(=O)c2n[nH]c3c(C#CCCO)c(OC)ccc23)cc(OC)c1OC | 14 | – | – | – | – | – | – | – |
